The target of data set [1] is T1, Ecto-NOX disulfide-thiol exchanger 2 (Homo sapiens) (UniProt Q16206).
T1 sequence (whole entry): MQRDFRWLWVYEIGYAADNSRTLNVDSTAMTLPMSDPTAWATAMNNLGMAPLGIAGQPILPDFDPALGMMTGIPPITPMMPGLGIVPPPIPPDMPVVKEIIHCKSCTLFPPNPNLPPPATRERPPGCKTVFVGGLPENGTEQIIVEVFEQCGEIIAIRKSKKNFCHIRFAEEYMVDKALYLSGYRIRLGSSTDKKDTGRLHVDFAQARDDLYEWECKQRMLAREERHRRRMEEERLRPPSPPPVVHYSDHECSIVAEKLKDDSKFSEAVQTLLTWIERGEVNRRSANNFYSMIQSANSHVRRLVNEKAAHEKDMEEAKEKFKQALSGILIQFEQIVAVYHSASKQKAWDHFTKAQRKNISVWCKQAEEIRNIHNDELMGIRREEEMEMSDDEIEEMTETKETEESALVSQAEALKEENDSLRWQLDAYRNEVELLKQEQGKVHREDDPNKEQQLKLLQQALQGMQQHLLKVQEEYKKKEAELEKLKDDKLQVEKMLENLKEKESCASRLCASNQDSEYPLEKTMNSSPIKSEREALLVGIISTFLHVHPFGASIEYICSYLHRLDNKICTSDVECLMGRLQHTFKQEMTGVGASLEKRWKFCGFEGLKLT
Kind of data set: Inhibition of tNOX in human AGS cells assessed as reduction in cell migration. The format is cell-based.

Data set [2] can be described thus: Antiproliferative activity against human K562/4 cells after 72 hrs by MTT assay. Type of data set: functional, cell-based. Particulars: K562/4, 72 h. In general terms: Tetrazolium dyes change colour on reduction, which living cells bring about.
A short description of data set [3]: Drug uptake in human K562/4 cells at 3 uM incubated for 2 hrs by flow cytometric analysis. Particulars: k562/4, 2 h. Type of data set: ADME, cell-based. In outline:
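K562 and K562/4 cells incubated 2 h with 3 µM compound; uptake measured by flow cytometry as ratios (arbitrary units) of mean fluorescence channels of the histograms; verapamil (10 µM), a Pgp transport blocker, added 30 min before compound where used.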
In general terms: Flow cytometry measures light scatter and fluorescence of single cells or particles in a stream.

Data set [4] deals with T2, DNA topoisomerase 1 (Homo sapiens) (UniProt P11387).
T2 sequence (whole entry): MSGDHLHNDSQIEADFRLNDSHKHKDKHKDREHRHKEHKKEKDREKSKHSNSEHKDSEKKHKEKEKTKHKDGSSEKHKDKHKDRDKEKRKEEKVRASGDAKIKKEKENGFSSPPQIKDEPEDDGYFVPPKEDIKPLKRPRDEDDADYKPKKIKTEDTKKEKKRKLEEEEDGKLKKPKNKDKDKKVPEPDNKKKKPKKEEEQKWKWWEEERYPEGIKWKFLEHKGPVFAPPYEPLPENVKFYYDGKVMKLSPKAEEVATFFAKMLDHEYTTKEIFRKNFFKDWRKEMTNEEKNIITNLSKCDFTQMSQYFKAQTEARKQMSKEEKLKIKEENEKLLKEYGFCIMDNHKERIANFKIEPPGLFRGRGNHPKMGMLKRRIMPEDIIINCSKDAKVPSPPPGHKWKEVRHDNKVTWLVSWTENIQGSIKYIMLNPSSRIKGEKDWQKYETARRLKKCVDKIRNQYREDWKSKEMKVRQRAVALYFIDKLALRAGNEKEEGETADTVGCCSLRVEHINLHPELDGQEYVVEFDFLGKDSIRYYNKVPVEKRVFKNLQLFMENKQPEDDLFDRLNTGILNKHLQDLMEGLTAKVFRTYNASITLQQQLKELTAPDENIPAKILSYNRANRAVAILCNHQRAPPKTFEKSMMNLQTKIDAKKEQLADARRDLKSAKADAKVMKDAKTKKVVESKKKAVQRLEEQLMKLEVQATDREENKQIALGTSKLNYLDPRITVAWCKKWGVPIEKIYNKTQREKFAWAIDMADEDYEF
Briefly: Inhibition of Top1 (unknown origin)-mediated relaxation of pBR322 DNA at 2.5 uM incubated for 30 mins by ethidium bromide staining-based gel electrophoresis assay. Put shortly: (§1)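 Supercoiled pBR322 plasmid treated with Top1 without drug or with compound at 0.5, 2.5 or 10 µM; camptothecin as reference; relaxation assessed by gel electrophoresis.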

For data set [5], the target named is T2, DNA topoisomerase 1 (Homo sapiens). Kind of data set: Inhibition of Top1 (unknown origin)-mediated relaxation of pBR322 DNA at 0.5 uM incubated for 30 mins by ethidium bromide staining-based gel electrophoresis assay. Put shortly:
as §1

Data set [6] deals with AGS. Briefly: Induction of apoptosis in human AGS cells assessed as necrotic cells at 0.05 uM after 24 hrs by annexin V-FITC staining-based flow cytometric analysis (Rvb=0.9%). Type of data set: functional. In outline: (§2)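 AGS cells exposed to compound for 24 h; Annexin V-FITC staining and flow cytometry used to give percentage of apoptotic cells; mean ± S.E. from at least three independent experiments.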

Data set [7] has as its system AGS. Kind of data set: Induction of apoptosis in human AGS cells assessed as late apoptotic cells at 0.1 uM after 24 hrs by annexin V-FITC staining-based flow cytometric analysis (Rvb=0.3%). Type of data set: functional. Put shortly:
as §2

The subject of data set [8] is AGS. Kind of data set: Induction of apoptosis in human AGS cells assessed as late apoptotic cells at 1 uM after 24 hrs by annexin V-FITC staining-based flow cytometric analysis (Rvb=0.3%). Type of data set: functional. In outline: as §2
Data set [9] deals with AGS. Kind of data set: Induction of apoptosis in human AGS cells assessed as early apoptotic cells at 0.05 uM after 24 hrs by annexin V-FITC staining-based flow cytometric analysis (Rvb=7.2%). Type of data set: functional. In outline:
as §2

Data set [10] relates to AGS. Briefly: Induction of apoptosis in human AGS cells assessed as viable cells at 0.05 uM after 24 hrs by annexin V-FITC staining-based flow cytometric analysis (Rvb=91.5%). The following applies: read-out: Activity. Type of data set: functional. In outline: as §2
The test system of data set [11] is AGS. Kind of data set: Induction of apoptosis in human AGS cells assessed as viable cells at 0.1 uM after 24 hrs by annexin V-FITC staining-based flow cytometric analysis (Rvb=91.5%). Type of data set: functional. Particulars: read-out: Activity. In outline: as §2
Data set [12] concerns AGS. Kind of data set: Downregulation of tNOX protein level in human AGS cells at 0.1 to 0.5 uM after 24 hrs by Western blot analysis. Type of data set: functional, cell-based. A general note: In western blotting, separated proteins are transferred to a membrane and probed.
Data set [13] concerns Calf thymus DNA. Briefly: Binding affinity to calf thymus double stranded DNA by spectrophotometric titration method. Type of data set: nucleic-acid assay. Particulars: Bos taurus. In outline:
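Absorption spectra of compound recorded while double-stranded DNA concentration was increased (spectrophotometric titration); extinction at absorption maxima 540 and 585 nm and band shift followed.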

Data set [14] has as its system AGS. Kind of data set: Upregulation of acetylated p53 level in human AGS cells at 1 and 5 uM after 24 hrs by Western blot analysis. Type of data set: functional, cell-based.
Data set [15] has as its system AGS. Kind of data set: Downregulation of SIRT1 protein level in human AGS cells at 1 and 5 uM after 24 after 24 hrs by Western blot analysis. Type of data set: functional, cell-based.
The subject of data set [16] is AGS. Briefly: […] in human AGS cells assessed as downregulation of N-Cad after 24 hrs by Western blot analysis. Type of data set: functional, cell-based.
In data set [17] the test system is AGS. Kind of data set: […] in human AGS cells assessed as downregulation of beta-catenin after 24 hrs by Western blot analysis. Type of data set: functional, cell-based.
The next data set deals with MRC5. Kind of data set: Antiproliferative activity against human MRC5 cells after 72 hrs by cell impedance based study. Particulars: MRC5, 72 h.
The test system of data set [18] is Calf thymus DNA. Briefly: Binding affinity to calf thymus double stranded DNA assessed as number of base pairs covered by one molecule of compound by spectrophotometric titration method. The format is nucleic-acid assay. The following applies: Bos taurus.
Another data set relates to L1210. Kind of data set: Antiproliferative activity against mouse L1210 cells after 72 hrs by MTT assay. The following applies: L1210, 72 h.

By IC50 is commonly meant the concentration at which inhibition is half-maximal. The low end stands for greater potency in that assay, the high end for weaker potency in that assay.

Molecules are shown by their SMILES. Active and inactive are the calls of the source. No cut-off for these calls is given here.

Regarding `CNCCNc1c2c(c(NCCNC)c3occc13)C(=O)c1ccccc1C2=O`, the inhibition result in data set [1], in data set [4] and in data set [5] was “Active” each time. The IC50 in data set [2] came to 0.15 µM; with MRC5, 0.78 µM; with L1210, 0.1 µM. Also, the Drug uptake result in data set [3] is “Active”. The Activity was 7.5% with AGS [6]; 1.5% with AGS [7]; 1.3% in the data set on AGS [8]; 13% in the data set with AGS [9]; 3 in the data set with Calf thymus DNA [18]. In addition, the viability at 0.05 µM in the data set with AGS [10] was 78.9%. Also, in the data set with AGS [11], the viability at 0.1 µM stood at 63.2%. Also, the outcome with AGS [12], in the data set with AGS [14], with AGS [15], in the data set on AGS [16] and with AGS [17] was Active. Further, in the data set on Calf thymus DNA [13], the Ka was 2.5 ×10⁶ /M.

The values above are taken from ChEMBL document CHEMBL3745659, “Synthesis and Characterization of 4,11-Diaminoanthra[2,3-b]furan-5,10-diones: Tumor Cell Apoptosis through tNOX-Modulated NAD(+)/NADH Ratio and SIRT1” (J Med Chem, 2015).
